Published values from different studies.
Lines come from different studies, so protocols differ.
Target: Serine/threonine-protein kinase OSR1 (OXSR1, Homo sapiens, UniProt O95747)

For Cc1cc(C)c(-n2ccn3nc(-c4cccnc4)cc23)cc1NC(=O)c1cc(C#N)cc(S(F)(F)(F)(F)F)c1, the remaining binding was 87% (cell-free assay; competition with immobilised ligand; 0.1 µM).
Cc1cnn2ncc(-c3ccnc(N(C)C)n3)c2c1 gave a remaining binding of 84% (binding; 1 µM).
With O=C(c1ccc(Nc2ncc(Cl)c(-c3ccc(Cl)s3)n2)cc1)N1CCC(N2CCCC2)CC1 the remaining binding was 87% (binding; competition with immobilised ligand; 1 µM).
With c1cncc(-c2cccc(Nc3nccc(NC4CCCCC4)n3)c2)c1 the remaining binding was 100% (binding; competition with immobilised ligand; 10 µM).
C[C@H](c1cccc(C#N)c1)n1cc(Cl)cc(C(N)=O)c1=N has a remaining binding of 81% (cell-free assay; competition with immobilised ligand; 1 µM).
CN(CCCC(F)(F)F)c1nccc(-c2cnn3ncccc23)n1 has a remaining binding of 100% (binding; 1 µM).
The remaining binding of O=C(N[C@H]1CCCCC/C=C\C2C[C@@]2(C(=O)O)NC(=O)[C@@H]2C[C@@H](Oc3ccncc3)CN2C1=O)OC1CCCC1 (stereo partly shown) is reported as 75% (binding; competition with immobilised ligand; 1 µM).
O=C(NCCCN1CCOCC1)c1ccc(Nc2ncc(Cl)c(-c3ccc(Cl)s3)n2)cc1 has a remaining binding of 79% (binding; competition with immobilised ligand; 1 µM).
With O=C(O)[C@@H]1[C@@H](Cn2nnc3ccccc3c2=O)CC[C@H]1C(=O)c1ccc(OCCC2CCOCC2)cc1 the remaining binding was 100% (cell-free assay; competition with immobilised ligand; 1 µM).
For N[C@H]1CCN(c2nccc(-c3cnn4ncccc34)n2)C1, the remaining binding was 86% (binding; 1 µM).
FC(F)(F)Oc1cccc(-c2cnc3ccc(-c4ccncc4)nn23)c1 has a remaining binding of 82% (cell-free assay; competition with immobilised ligand; 5 µM).
C[C@H]1CCN(c2nccc(-c3cnn4ncccc34)n2)C1 has a remaining binding of 76% (binding; 1 µM).
CNC(=O)c1ccc(Nc2ncc(C(F)(F)F)c(NCc3nccnc3N(C)S(C)(=O)=O)n2)cc1 gave a remaining binding of 100% (cell-free assay; competition with immobilised ligand; 0.1 µM).
With COc1cnc(Nc2cccc(S(N)(=O)=O)c2)nc1N1CCN(c2ccccc2)CC1 the remaining binding was 90% (binding; competition with immobilised ligand; 1 µM).
With CS(=O)(=O)c1cc(C2(NC(=O)c3cncc4c3cnn4-c3ccc(F)cc3)CC2)ccn1 the remaining binding was 85% (cell-free assay; competition with immobilised ligand; 1 µM).
For CN(C)c1nccc(-c2cnn3ncccc23)n1, the remaining binding was 100% (binding; 1 µM).
O=C(NCC1CCOCC1)c1n[nH]cc1NC(=O)c1c(F)cccc1F gave a remaining binding of 73% (binding; competition with immobilised ligand; 1 µM).
With c1cnn2ncc(-c3ccnc(N4CCC45COC5)n3)c2c1 the remaining binding was 62% (binding; 1 µM).
COc1cnc(Nc2cccc(S(N)(=O)=O)c2)nc1N1CCN(c2ccccc2)C(=O)C1 has a remaining binding of 100% (binding; competition with immobilised ligand; 1 µM).
The remaining binding of NS(=O)(=O)c1cc(NC(=O)Cc2ccccc2)ccc1Oc1cccc(Cl)c1 is reported as 78% (cell-free assay; competition with immobilised ligand; 1 µM).
O=C(NCCCN1CCOCC1)c1ccc(Nc2nccc(-c3cc4ccccc4s3)n2)cc1 gave a remaining binding of 77% (binding; competition with immobilised ligand; 1 µM).
The remaining binding of CN(C)c1ncc(F)c(-c2cnn3ncccc23)n1 is reported as 95% (binding; 1 µM).
